From ChEMBL document CHEMBL4251647, “Synthesis, anticancer activity and mechanism of action of new thiazole derivatives” (Eur J Med Chem, 2018)

Legend:
[1] = system: K562; experiment: Cell cycle arrest in human K562 cells assessed as accumulation at G1-phase at 17 uM after 48 hrs by flow cytometry (reference value: 45.54 +/- 1.34%); type: functional
Procedure, shortened: (§1)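 K562 cells seeded at 3 x 10^5 cells/mL in RPMI-1640 and exposed 48 h at 37 °C, 5% CO2. Cells were stained with propidium iodide (Guava cell cycle kit) and 5,000 events acquired by flow cytometry. Vehicle control was 0.1% DMSO. Two independent experiments, each in triplicate.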

[2] = system: K562; experiment: Induction of DNA damage in human K562 cells at 34 uM after 48 hrs by propidium iodide staining based flow cytometry (reference value: 3.62 +/- 0.37%); type: functional
[3] = system: HEp-2; experiment: Cytotoxicity against human Hep2 cells assessed as inhibition of cell viability at 25 ug/ml after 72 hrs by MTT assay relative to control; type: functional; settings: HEp-2, 72 h
Procedure, shortened: (§2)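 Single-concentration MTT screen at 25 µg/mL for 72 h. Seeding was 3 x 10^5 cells/mL (HL-60, K562) or 1 x 10^5 cells/mL (adherent), with 24 h preincubation. MTT was added for the final 3 h, formazan dissolved in DMSO and absorbance read at 560 nm. Results are given as percent inhibition ± SD.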

[4] = system: K562; experiment: Cell cycle arrest in human K562 cells assessed as accumulation at S-phase at 34 uM after 48 hrs by flow cytometry (reference value: 17.39 +/- 0.84%); type: functional; procedure, shortened: as §1
[5] = system: K562; experiment: Cytotoxicity against human K562 cells assessed as inhibition of cell viability after 48 hrs by MTT assay; type: functional, cell-based; settings: K562, 48 h
Procedure, shortened: (§3)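 K562 cells (3 x 10^5 cells/mL, RPMI-1640 with 10% FBS) were treated with serial dilutions for 24 or 48 h. Viability was read by MTT (absorbance at 560 nm after DMSO solubilisation), and IC50 was obtained by regression.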

[6] = system: NCI-H292; experiment: Cytotoxicity against human NCI-H292 cells assessed as inhibition of cell viability after 72 hrs by MTT assay; type: functional, cell-based; settings: NCI-H292, 72 h
Procedure, shortened: (§4)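 MTT assay. Leukaemic lines were seeded at 3 x 10^5 cells/mL and adherent lines at 1 x 10^5 cells/mL, then preincubated 24 h. Compounds were added at 0.098–25.0 µg/mL for 72 h, with MTT for the last 3 h. Formazan was dissolved in DMSO and read at 560 nm. IC50 came from regression; triplicate, two independent experiments.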

[7] = system: K562; experiment: Cell cycle arrest in human K562 cells assessed as accumulation at G2/M-phase at 17 uM after 48 hrs by flow cytometry (reference value: 35.97 +/- 1.94%); type: functional; procedure, shortened: as §1
[8] = system: K562; experiment: Cytotoxicity against human K562 cells assessed as inhibition of cell viability after 72 hrs by MTT assay; type: functional, cell-based; settings: K562, 72 h; procedure, shortened: as §4
[9] = system: K562; experiment: Cytotoxicity against human K562 cells assessed as inhibition of cell viability at 25 ug/ml after 72 hrs by MTT assay relative to control; type: functional; settings: K562, 72 h; procedure, shortened: as §2
[10] = system: HL-60; experiment: Cytotoxicity against human HL60 cells assessed as inhibition of cell viability at 25 ug/ml after 72 hrs by MTT assay relative to control; type: functional; settings: HL-60, 72 h; procedure, shortened: as §2
[11] = system: NCI-H292; experiment: Cytotoxicity against human NCI-H292 cells assessed as inhibition of cell viability at 25 ug/ml after 72 hrs by MTT assay relative to control; type: functional; settings: NCI-H292, 72 h; procedure, shortened: as §2
[12] = system: K562; experiment: Induction of mitochondrial membrane potential depolarization in human K562 cells at 34 uM after 48 hrs by Rho-123 staining based flow cytometry (reference value: 12.24 +/- 0.61%); type: functional
[13] = system: K562; experiment: Induction of DNA damage in human K562 cells at 17 uM after 48 hrs by propidium iodide staining based flow cytometry (reference value: 3.62 +/- 0.37%); type: functional
[14] = system: HT-29; experiment: Cytotoxicity against human HT-29 cells assessed as inhibition of cell viability at 25 ug/ml after 72 hrs by MTT assay relative to control; type: functional; settings: HT-29, 72 h; procedure, shortened: as §2
[15] = system: PBMC; experiment: Cytotoxicity against human PBMC cells assessed as inhibition of cell viability after 72 hrs by alamar blue assay; type: cell-based
Procedure, shortened: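 PBMC from healthy donors were grown in RPMI-1640 with 20% FBS and 2% phytohaemagglutinin, then plated at 10^6 cells/mL. After 24 h, compounds (0.048–25 µg/mL, in DMSO) were added for 72 h. Resazurin was added for the final 24 h and absorbance read at 570 and 595 nm as percent of control.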

[16] = system: HEp-2; experiment: Cytotoxicity against human Hep2 cells assessed as inhibition of cell viability after 72 hrs by MTT assay; type: functional, cell-based; settings: HEp-2, 72 h; procedure, shortened: as §4
[17] = system: K562; experiment: Cell cycle arrest in human K562 cells assessed as accumulation at G1-phase at 34 uM after 48 hrs by flow cytometry (reference value: 45.54 +/- 1.34%); type: functional; procedure, shortened: as §1
[18] = system: K562; experiment: Cytotoxicity against human K562 cells assessed as inhibition of cell viability by MTT assay; type: functional, cell-based; settings: TDE = time-dependent effect
[19] = Selectivity index, ratio of IC50 for human PBMC to IC50 for human K562 cells; type: toxicity; settings: human PBMC and human K562 cells, read-out: Ratio IC50
Procedure, shortened: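 Ratio of IC50 in PBMC (Alamar blue, 72 h) to IC50 in K562 cells (MTT, 72 h), calculated as SI = IC50(PBMC)/IC50(K562).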

[20] = system: K562; experiment: Cell cycle arrest in human K562 cells assessed as accumulation at G2/M-phase at 34 uM after 48 hrs by flow cytometry (reference value: 35.97 +/- 1.94%); type: functional; procedure, shortened: as §1
[21] = system: HT-29; experiment: Cytotoxicity against human HT-29 cells assessed as inhibition of cell viability after 72 hrs by MTT assay; type: functional, cell-based; settings: HT-29, 72 h; procedure, shortened: as §4
[22] = system: K562; experiment: Cell cycle arrest in human K562 cells assessed as accumulation at S-phase at 17 uM after 48 hrs by flow cytometry (reference value: 17.39 +/- 0.84%); type: functional; procedure, shortened: as §1
[23] = system: Erythrocyte; experiment: Hemolytic activity in human erythrocytes after 1 hr by spectrophotometric method; type: ADME, cell-based
Procedure, shortened: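 Human erythrocytes as a 2% suspension in 0.85% NaCl with 10 mM CaCl2 were exposed to 0.78–250 µg/mL for 1 h at room temperature. After centrifugation, released haemoglobin in the supernatant was read at 540 nm. Triton X-100 (1%) served as positive control; EC50 is the concentration giving 50% haemolysis.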

[24] = system: K562; experiment: Cytotoxicity against human K562 cells assessed as inhibition of cell viability after 24 hrs by MTT assay; type: functional, cell-based; settings: K562, 24 h; procedure, shortened: as §3
[25] = system: HL-60; experiment: Cytotoxicity against human HL60 cells assessed as inhibition of cell viability after 72 hrs by MTT assay; type: functional, cell-based; settings: HL-60, 72 h; procedure, shortened: as §4
[26] = system: K562; experiment: Induction of mitochondrial membrane potential depolarization in human K562 cells at 17 uM after 48 hrs by Rho-123 staining based flow cytometry (reference value: 12.24 +/- 0.61%); type: functional

FC(F)(F)c1ccc(/C=N/Nc2nc(-c3ccc(Cl)cc3Cl)cs2)cc1
Activity [1]: 85.25% | Activity [2]: 22.43% | inhibition at 25 µg/mL [3]: 96.7% | Activity [4]: 6.72% | IC50 [5]: 17.8 µM | IC50 [6]: 10.4 µM | Activity [7]: 7.51% | IC50 [8]: 5.48 µM | inhibition at 25 µg/mL [9]: 88.9% | inhibition at 25 µg/mL [10]: 91.1% | inhibition at 25 µg/mL [11]: 96.5% | Activity [12]: 37.12% | Activity [13]: 19.74% | inhibition at 25 µg/mL [14]: 79.5% | IC50 [15]: 43 µM | IC50 [16]: 7.65 µM | Activity [17]: 82.74% | Activity [18]: Tde | selectivity ratio [19]: 7.85 | Activity [20]: 11.47% | IC50 [21]: 11.2 µM | Activity [22]: 7.23% | EC50 [23]: > 250 µg/mL | IC50 [24]: > 60.1 µM | IC50 [25]: 17.8 µM | Activity [26]: 25.05%
